According to ChEMBL document CHEMBL2440054, “Largazole Arrests Cell Cycle at G1 Phase and Triggers Proteasomal Degradation of E2F1 in Lung Cancer Cells” (ACS Med Chem Lett, 2013):
Calls of active or inactive are those of the source. The calls are words filed in the database; no cut-off is given here.

What was measured:
[1] = biological target: Transcription factor E2F1 (Homo sapiens) (UniProt Q01094); assay: Induction of E2F1 ubiquitination in human A549 cells at 0.1 uM after 8 hrs by immunoprecipitation and Western blotting analysis; format: cell-based
Chain of Transcription factor E2F1 (Homo sapiens) (Q01094 whole entry): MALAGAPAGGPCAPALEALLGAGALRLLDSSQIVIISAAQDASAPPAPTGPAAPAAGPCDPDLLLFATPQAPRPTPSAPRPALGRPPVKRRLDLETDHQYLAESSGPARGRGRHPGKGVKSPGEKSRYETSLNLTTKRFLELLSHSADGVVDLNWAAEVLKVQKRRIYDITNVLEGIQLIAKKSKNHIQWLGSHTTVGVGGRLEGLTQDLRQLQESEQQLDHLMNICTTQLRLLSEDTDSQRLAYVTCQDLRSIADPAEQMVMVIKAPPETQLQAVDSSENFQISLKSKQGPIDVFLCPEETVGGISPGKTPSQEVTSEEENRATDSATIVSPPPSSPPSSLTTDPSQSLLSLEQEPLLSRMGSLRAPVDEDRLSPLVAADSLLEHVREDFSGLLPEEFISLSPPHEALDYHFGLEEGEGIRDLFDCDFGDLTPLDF
Summary of the method: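 Lysates of A549 cells given 0.1 μM largazole for 8 h were immunoprecipitated with anti-E2F1 and probed by Western blot with anti-ubiquitin.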

A549 [2] = assay: Downregulation of E2F1 in human A549 cell nucleus at 0.1 uM after 6 to 24 hrs by Western blotting analysis; format: functional, cell-based
Summary of the method: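 A549 cells exposed to 0.1 μM largazole for indicated times. Cytoplasmic and nuclear fractions separated, then Western blotted for E2F1.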

[3] = biological target: Transcription factor E2F1 (Homo sapiens) (UniProt Q01094); assay: Induction of E2F1 degradation in human L78 cells at 0.1 uM after 12 to 24 hrs by Western blotting analysis; format: cell-based
Summary of the method: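 Each cell line (16-HBE, 95D, L78, H1975, H460) treated with 0.1 μM largazole for indicated times. Lysates Western blotted for E2F1.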

A549 [4] = assay: Downregulation of E2F1 protein expression in human A549 cells at 0.1 uM by Western blotting analysis; format: functional, cell-based; settings: TDE = time-dependent effect
Summary of the method: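 A549 cells treated with 0.1 μM largazole over a time course, or with a range of concentrations for 12 h. Lysates Western blotted for E2F1.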

[5] = biological target: T1, Retinoblastoma-associated protein (Homo sapiens) (UniProt P06400); assay: Dephosphorylation of Rb in human A549 cells assessed as increase in E2F1-HDAC1 interaction at 0.1 uM after 8 hrs by immunoprecipitation and Western blotting analysis; format: cell-based
T1 sequence (whole entry): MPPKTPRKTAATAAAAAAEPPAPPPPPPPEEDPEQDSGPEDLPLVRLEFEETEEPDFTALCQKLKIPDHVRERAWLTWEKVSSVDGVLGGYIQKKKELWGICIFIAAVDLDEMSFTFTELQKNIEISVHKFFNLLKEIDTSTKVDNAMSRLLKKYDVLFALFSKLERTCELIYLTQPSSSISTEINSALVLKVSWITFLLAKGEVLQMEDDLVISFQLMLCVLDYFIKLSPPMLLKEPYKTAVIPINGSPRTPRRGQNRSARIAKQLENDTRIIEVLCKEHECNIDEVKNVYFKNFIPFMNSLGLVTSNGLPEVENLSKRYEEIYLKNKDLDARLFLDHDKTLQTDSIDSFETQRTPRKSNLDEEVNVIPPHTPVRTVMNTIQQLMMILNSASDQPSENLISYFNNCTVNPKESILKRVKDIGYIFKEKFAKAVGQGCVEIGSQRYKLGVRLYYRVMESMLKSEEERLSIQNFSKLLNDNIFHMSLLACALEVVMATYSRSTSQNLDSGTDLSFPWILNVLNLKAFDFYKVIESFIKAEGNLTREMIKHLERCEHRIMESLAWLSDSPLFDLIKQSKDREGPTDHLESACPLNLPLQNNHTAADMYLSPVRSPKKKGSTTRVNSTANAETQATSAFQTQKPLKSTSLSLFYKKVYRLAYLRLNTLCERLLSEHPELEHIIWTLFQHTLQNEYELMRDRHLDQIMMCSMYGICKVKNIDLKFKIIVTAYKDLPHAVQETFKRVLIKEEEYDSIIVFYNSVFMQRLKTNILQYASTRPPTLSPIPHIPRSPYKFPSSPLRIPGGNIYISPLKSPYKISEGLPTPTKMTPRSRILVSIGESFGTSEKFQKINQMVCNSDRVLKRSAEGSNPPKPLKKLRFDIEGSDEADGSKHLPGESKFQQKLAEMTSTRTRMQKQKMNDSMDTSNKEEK
Summary of the method: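 A549 cells treated with 0.1 μM largazole for 8 h and lysed. Lysates immunoprecipitated, then Western blotted with the indicated antibodies.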

[6] = biological target: T1, Retinoblastoma-associated protein (Homo sapiens); assay: Dephosphorylation of Rb in human A549 cells at 0.1 uM after 6 to 12 hrs by Western blotting analysis; format: cell-based
A549 [7] = assay: Effect on cyclin D1 protein expression in human A549 cells at 0.1 uM after 6 to 36 hrs by Western blotting analysis; format: functional, cell-based
Summary of the method: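 A549 cells exposed to 0.1 μM largazole over a time course, lysed, and Western blotted for cyclin D1, CDK2, CDK4, p21 and p27.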

A549 [8] = assay: Induction of apoptosis in human A549 cells assessed as increase in PARP cleavage at 0.1 uM after 48 hrs by Western blotting analysis; format: functional, cell-based
Summary of the method: (§1)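 A549 cells exposed to 0.1 μM for a time course, then lysed and Western blotted. Read-outs are pro- and cleaved caspase-9, pro- and active caspase-3, and cleaved PARP.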

A549 [9] = assay: Induction of apoptosis in human A549 cells assessed as increase in cleaved caspase-3 level at 0.1 uM after 48 hrs by Western blotting analysis; format: functional, cell-based; summary of the method: as §1
A549 [10] = assay: Induction of apoptosis in human A549 cells assessed as effect on caspase-8 protein expression at 0.1 uM after 48 hrs by Western blotting analysis; format: functional, cell-based
Summary of the method: (§2)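 A549 cells given largazole 0.1 μM for indicated times, lysed, and Western blotted for pro-/cleaved caspase-9, caspase-8, pro-/active caspase-3 and PARP.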

A549 [11] = assay: Induction of apoptosis in human A549 cells assessed as increase in cleaved caspase-9 level at 0.1 uM after 48 hrs by Western blotting analysis; format: functional, cell-based; summary of the method: as §1
A549 [12] = assay: Induction of apoptosis in human A549 cells assessed as downregulation of pro-caspase-9 protein expression at 0.1 uM after 48 hrs by Western blotting analysis; format: functional, cell-based; summary of the method: as §2
A549 [13] = assay: Induction of apoptosis in human A549 cells at 0.3 to 1 uM after 48 hrs by Annexin V and propidium iodide staining-based flow cytometric analysis relative to control; format: functional
Summary of the method: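 A549 cells treated for 48 h at 0.3 to 1 μM, stained with Annexin V/PI and analysed by flow cytometry for the apoptotic fraction.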

A549 [14] = assay: Cell cycle arrest in human A549 cells assessed as accumulation at G2 phase at 0.06 uM after 24 hrs by propidium iodide staining-based flow cytometric analysis (reference value: 3.7%); format: functional
A549 [15] = assay: Cell cycle arrest in human A549 cells assessed as accumulation at S phase at 0.06 uM after 24 hrs by propidium iodide staining-based flow cytometric analysis (reference value: 48%); format: functional
NCI-H460 = assay: Cytotoxicity against human NCI-H460 cells assessed as inhibition of colony formation pretreated for 24 hrs followed by seeding measured after 10 days by clonogenic assay; format: functional, cell-based
Summary of the method: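 Soft-agar clonogenic assay. Cells pretreated 24 h with largazole or DMSO, then seeded in 0.3% soft agar upper layer over 0.6% soft agar lower layer. Colonies counted by microscope after 10 days. Mean ± SD of three independent experiments.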

[16] = Cytotoxicity against human 16HBE cells after 48 hrs by CCK-8 assay; format: cell-based; settings: 16HBE14o-
Summary of the method: (§3)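 Cells treated with a range of largazole concentrations for 48 h. Proliferation read by CCK-8 assay; IC50 derived from the concentration series.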

NCI-H1975 = assay: Cytotoxicity against human NCI-H1975 cells after 48 hrs by CCK-8 assay; format: functional, cell-based; settings: NCI-H1975, 48 h; summary of the method: as §3
[17] = biological target: Histone deacetylase 1 (Homo sapiens) (UniProt Q13547); settings: NCI-H460, 0.1 uM
Chain of Histone deacetylase 1 (Homo sapiens) (Q13547 whole entry): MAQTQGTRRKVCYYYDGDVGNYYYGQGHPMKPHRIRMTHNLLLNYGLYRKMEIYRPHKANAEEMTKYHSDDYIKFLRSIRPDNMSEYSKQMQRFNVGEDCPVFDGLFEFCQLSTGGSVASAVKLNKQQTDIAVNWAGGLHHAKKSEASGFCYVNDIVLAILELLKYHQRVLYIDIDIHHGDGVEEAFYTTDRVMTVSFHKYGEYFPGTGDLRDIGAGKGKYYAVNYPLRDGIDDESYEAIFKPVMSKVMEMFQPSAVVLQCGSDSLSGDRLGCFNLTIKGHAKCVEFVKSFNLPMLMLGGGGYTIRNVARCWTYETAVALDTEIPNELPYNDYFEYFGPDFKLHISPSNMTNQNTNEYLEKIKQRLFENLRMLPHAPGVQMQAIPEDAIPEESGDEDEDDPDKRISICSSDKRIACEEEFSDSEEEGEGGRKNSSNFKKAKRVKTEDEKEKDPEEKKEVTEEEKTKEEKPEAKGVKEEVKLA

[18] = biological target: Histone deacetylase 1 (Homo sapiens) (UniProt Q13547); settings: A549, 0.01 to 1 uM

CCCCCCCC(=O)SCC/C=C/[C@@H]1CC(=O)NCc2nc(cs2)C2=N[C@@](C)(CS2)C(=O)N[C@@H](C(C)C)C(=O)O1 [LARGAZOLE]
Activity [1]: Active
Activity (A549 [2]): Active
Activity [3]: Active
Activity (A549 [4]): tde
Activity [5]: Active
Activity [6]: Active
Activity (A549 [7]): inactive
Activity (A549 [8]): Active
Activity (A549 [9]): Active
Activity (A549 [10]): inactive
Activity (A549 [11]): Active
Activity (A549 [12]): Active
Activity (A549 [13]): <=70%
Activity (A549 [14]): 3.1%
Activity (A549 [15]): 6.5%
inhibition (NCI-H460): Dose-dependent effect
IC50 [16]: > 10000 nM
IC50 (NCI-H1975): 83 nM
inhibition [17]: Active
inhibition [18]: Active
